Results from PMC5795620 (Journal of medicinal chemistry, 2017).
Values belong to the compound of their own block, whether it stands above or below them.

What was measured:
[1] = Metabolic stability in swine brain homogenate; type: in vitro ADME; conditions: 10 μM, 0-60 min
[2] = Metabolic stability in mouse plasma; type: in vitro ADME; conditions: representative chromatogram (Figure S1)
[3] = Metabolic stability in swine plasma; type: in vitro ADME; conditions: 60 min incubation in swine plasma
[4] = tested on: EcoHIV; experiment: EcoHIV viral load in spleen and brain by qPCR; type: in vivo, mouse; conditions: EcoHIV-infected mice, 1 mg/kg, ip, qod
[5] = tested on: EcoHIV-infected mice; experiment: Radial arm water maze in EcoHIV-infected mice; type: in vivo, mouse; conditions: control for visual or motor function; 1 mg/kg, ip, qod
In short: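 Male C57BL/6J mice, 5 weeks old, randomized (n = 8/group) to drug or saline starting 1 day before ip EcoHIV (2 × 106 pg p24) or sham PBS inoculation. Dosing continued through 30-day infection and testing. From day 30 p.i., six-lane opaque-water RAWM with visual cues. After hidden-platform trials, latency to a visible platform measured in the same context.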

[6] = Overt toxicity observation in mice during 14 treatment; type: in vivo, mouse; conditions: 1 mg/kg, ip, qod over infection period and testing
[7] = nonhuman primate, systemic administration; cited from earlier work

Structure (SMILES): CC(C)OC(=O)[C@H](CCC(=O)C=[N+]=[N-])NC(=O)OCOC(=O)C(C)(C)C [Compound 13a, Isopropyl 6-Diazo-5-oxo-2-((((pivaloyloxy)methoxy)-carbonyl)amino)hexanoate]
Stability in swine plasma (in words) [3]: labile

Structure (SMILES): [N-]=[N+]=CC(=O)CC[C@H](N)C(=O)O [Compound 14, 6-diazo-5-oxo-L-norleucine]
EcoHIV viral load in the brain [4]: no effect
EcoHIV viral load in the spleen (DNA copies) ([4]; p = 0.022): slight increase
RAWM escape latency to a visible platform [5]: no effect
Overt signs of toxicity (diarrhea, weight loss) [6]: no mice exhibited overt signs of toxicity

Structure (SMILES): CC(C)OC(=O)[C@H](CCC(=O)C=[N+]=[N-])NC(=O)OC(OC(=O)C(C)(C)C)C(C)C (mixture of isomers) [Compound 13c, Isopropyl 6-Diazo-2-(((2-methyl-1-(pivaloyloxy)propoxy)-carbonyl)amino)-5-oxohexanoate]
Metabolic lability in swine brain homogenate (in words) [1]: readily biotransformed

The next lines start with results.

Metabolic lability in swine brain homogenate (in words) [1]: readily biotransformed
Time to complete conversion to 14 in mouse plasma [2]: ≤ 10 min
Structure (SMILES): CC(C)OC(=O)[C@H](CCC(=O)C=[N+]=[N-])NC(=O)OC(OC(=O)C(C)(C)C)c1ccccc1 (some centres unmarked) [Compound 13d, Isopropyl 6-Diazo-5-oxo-2-(((phenyl(pivaloyloxy)methoxy)-carbonyl)amino)hexanoate]

Metabolic lability in swine brain homogenate (in words) [1]: mostly stable
Structure (SMILES): CC(C)OC(=O)[C@H](CCC(=O)C=[N+]=[N-])NC(=O)OC(C)(C)OC(=O)C(C)(C)C [Compound 13e, Isopropyl 6-Diazo-5-oxo-2-((((2-(pivaloyloxy)propan-2-yl)-oxy)carbonyl)amino)hexanoate]

Metabolic lability in swine brain homogenate (in words) [1]: moderately labile
Structure (SMILES): CC(C)OC(=O)[C@H](CCC(=O)C=[N+]=[N-])NC(=O)O[C@H](C)OC(=O)C(C)(C)C [Compound 13b, Isopropyl 6-Diazo-5-oxo-2-(((1-(pivaloyloxy)ethoxy)-carbonyl)amino)hexanoate]
Enhancement in the CSF-to-plasma ratio of 14 exposure relative to equimolar 14 [7]: about 10 fold
